Assay results: paper PMC5987874 (The Journal of General Physiology, 2018)
Substitutions are numbered along the chain they refer to. Where two headings read alike, the source gives them in different places.

Assays:
[1] = biological target: T1, human Hv1 E119H-H140A-D185H-H193A (Homo sapiens, UniProt Q96D96, D185H/E119H/H140A/H193A); experiment: Whole-cell voltage clamp, Zn^2+ modulation of GAQ gating; assay type: cell-based
T1 sequence (Q96D96 1-273 E119H/H140A/D185H/H193A): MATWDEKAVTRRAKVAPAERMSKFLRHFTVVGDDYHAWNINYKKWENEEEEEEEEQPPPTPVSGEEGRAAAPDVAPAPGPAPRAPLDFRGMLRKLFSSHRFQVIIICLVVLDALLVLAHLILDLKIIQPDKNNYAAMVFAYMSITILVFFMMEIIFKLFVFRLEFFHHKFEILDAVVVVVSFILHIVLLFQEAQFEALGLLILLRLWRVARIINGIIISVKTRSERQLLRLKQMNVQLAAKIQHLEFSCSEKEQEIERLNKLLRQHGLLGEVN
In short: (§1)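 Whole-cell patch clamp at ~21°C. Pipette and bath (mM): ~80 TMA-MeSO3, 100 Bis-Tris, 8 HCl, pH 6.5, 310–320 mOsm. ZnCl2 was diluted into bath solution and applied by gravity superfusion, at least 2 min per change. Test step voltage was set per construct from its V0.5. G_STEP = end-of-step current/(V−V_REV). Effect = 1 − G_Zn/G_control, fitted to the Hill equation. IC50 and nH are means ± SEM from separate cells. ΔpIC50 was tested by unpaired t test, P<0.05.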

[2] = biological target: T2, human Hv1 H140A (H^2.40A) (Homo sapiens, UniProt Q96D96, H140A); experiment: as above; assay type: cell-based
T2 sequence (Q96D96 1-273 H140A): T1 sequence (Q96D96 1-273 E119H/H140A/D185H/H193A) with H119E, H185D, A193H
In short: as §1

human Hv1 D130H-H193A = biological target: T3, human Hv1 D130H-H193A (Homo sapiens, UniProt Q96D96, D130H/H193A); experiment: as above; assay type: cell-based
T3 sequence (Q96D96 1-273 D130H/H193A): T1 sequence (Q96D96 1-273 E119H/H140A/D185H/H193A) with H119E, D130H, A140H, H185D
In short: as §1

[3] = biological target: T2, human Hv1 H140A (H^2.40A); details: ref Ramsey et al., 2006; cited from earlier work
[4] = biological target: T4, human Hv1 E119A (E^1.58A) (Homo sapiens, UniProt Q96D96, E119A); experiment: Whole-cell voltage clamp, Zn^2+ modulation of GAQ gating; assay type: cell-based
T4 sequence (Q96D96 1-273 E119A): T1 sequence (Q96D96 1-273 E119H/H140A/D185H/H193A) with H119A, A140H, H185D, A193H
In short: as §1

[5] = biological target: T5, human Hv1 E196H (E^4.38H) (Homo sapiens, UniProt Q96D96, E196H); experiment: as above; assay type: cell-based
T5 sequence (Q96D96 1-273 E196H): T1 sequence (Q96D96 1-273 E119H/H140A/D185H/H193A) with H119E, A140H, H185D, A193H, E196H
In short: as §1

human Hv1 D123H-H193A = biological target: T6, human Hv1 D123H-H193A (Homo sapiens, UniProt Q96D96, D123H/H193A); experiment: as above; assay type: cell-based
T6 sequence (Q96D96 1-273 D123H/H193A): T1 sequence (Q96D96 1-273 E119H/H140A/D185H/H193A) with H119E, D123H, A140H, H185D
In short: as §1

[6] = VSTEP 120 mV, calculated as log (IC50)
[7] = VSTEP 100 mV, calculated as log (IC50)

For [Cl-].[Cl-].[Zn+2] [Zn^2+, ZnCl2], the “Mean ΔpIC50 = (pIC50_1 - pIC50_2)” value ([1]; E119H-H140A-D185H-H193A vs E119H-H140A-H193A) was −0.25, the “Mean ΔpIC50 = (pIC50_1 - pIC50_2)” value ([1]; E119H-H140A-D185H-H193A vs H140A-D185H-H193A) was 1.75 and the Hill value ([1]; VSTEP 120 mV) was 0.72. For the same molecule, the pIC50 [1, 6] was −4.90, the “nH, fit of the mean data to a Hill function” value (“nH, fit of the mean data” for short) ([2]; Fig. 2C) was 0.7 and the “Mean ΔpIC50 = (pIC50_1 - pIC50_2)” value ([2]; H140A vs WT) was −1.02. For the same molecule, the Hill value ([2]; VSTEP 100 mV) was 0.67, the pIC50 [2, 7] was −4.41 and the IC50 ([2]; read-out: IC50, fit of the mean data to a Hill function, Fig. 2C) was 39 µM. The “Mean ΔpIC50 = (pIC50_1 - pIC50_2)” value (human Hv1 D130H-H193A; D130H-H193A vs D130H) was −0.16, the “Mean ΔpIC50 = (pIC50_1 - pIC50_2)” value (human Hv1 D130H-H193A; D130H-H193A vs H193A) was 1.44 and the “nH, fit of the mean data” value (human Hv1 D130H-H193A; Fig. 4C) was 0.6. It also gave a Hill value (human Hv1 D130H-H193A; VSTEP 120 mV) of 0.91, a pIC50 (human Hv1 D130H-H193A; [6]) of 5.51 and an IC50 (human Hv1 D130H-H193A; read-out: IC50, fit of the mean data to a Hill function, Fig. 4C) of 5.6 µM. The “decrease of Zn^2+ potency by single mutation” value [3] was 10- to 30 fold, the “Mean ΔpIC50 = (pIC50_1 - pIC50_2)” value ([4]; E119A vs WT) was −0.28 and the “nH, fit of the mean data” value ([4]; Fig. 3C) was 0.8. For the same molecule, the Hill value ([4]; VSTEP 120 mV) was 0.80, the pIC50 [4, 6] was 5.16 and the IC50 ([4]; read-out: IC50, fit of the mean data to a Hill function, Fig. 3C) was 6.7 µM. For the same molecule, the “Mean ΔpIC50 = (pIC50_1 - pIC50_2)” value ([5]; E196H vs WT) was −0.43, the Hill value ([5]; VSTEP 100 mV) was 0.63 and the pIC50 [5, 7] was −4.63. The “Mean ΔpIC50 = (pIC50_1 - pIC50_2)” value (human Hv1 D123H-H193A; D123H-H193A vs H193A) was 0.47, the “nH, fit of the mean data” value (human Hv1 D123H-H193A; Fig. 4B) was 0.9 and the Hill value (human Hv1 D123H-H193A; VSTEP 80 mV) was 1.06. For the same molecule, the pIC50 (human Hv1 D123H-H193A; VSTEP 80 mV, calculated as log (IC50)) was −4.54, the IC50 (human Hv1 D123H-H193A; read-out: IC50, fit of the mean data to a Hill function, Fig. 4B) was 28.6 µM and the IC50 (human Hv1 D123H-H193A; read-out: Mean IC50 @ VSTEP, VSTEP 80 mV, pH 6.5, mean of fits in separate cells) was 36 µM.
